Assay results from ChEMBL document CHEMBL1134384, “Development of new carboxylic acid-based MMP inhibitors derived from functionalized propargylglycines” (J Med Chem, 2001).
≈ marks a conversion by molar mass, not a printed value.

Legend:
Interstitial collagenase = molecular target: T1, Interstitial collagenase (Homo sapiens, UniProt P03956); test: Inhibitory activity against human matrix metalloprotease-1 in quenched fluorescence assay at […]
T1 sequence (P03956 whole entry): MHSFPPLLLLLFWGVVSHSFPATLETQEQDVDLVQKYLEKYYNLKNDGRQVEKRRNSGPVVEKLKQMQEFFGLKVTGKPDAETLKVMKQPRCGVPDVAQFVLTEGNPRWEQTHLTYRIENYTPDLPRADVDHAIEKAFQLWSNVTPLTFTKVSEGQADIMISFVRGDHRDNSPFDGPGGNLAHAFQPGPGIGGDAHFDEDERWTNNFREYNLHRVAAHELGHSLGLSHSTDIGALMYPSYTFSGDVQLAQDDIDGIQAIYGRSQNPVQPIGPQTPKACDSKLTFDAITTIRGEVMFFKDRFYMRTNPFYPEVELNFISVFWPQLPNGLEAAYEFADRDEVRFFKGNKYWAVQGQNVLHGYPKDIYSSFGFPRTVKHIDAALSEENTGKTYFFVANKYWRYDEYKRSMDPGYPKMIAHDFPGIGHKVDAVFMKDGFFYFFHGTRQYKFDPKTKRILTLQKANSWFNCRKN
Method in brief: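 Quenched fluorescence assay using truncated human recombinant enzymes expressed in E. coli, at final concentrations of 8 nM for MMP-1 and 16 nM for MMP-3. Substrate was Mca-Pro-Leu-Gly-Leu-Dpa-Ala-Arg-NH₂ at 4 μM, at 25 °C, in 50 mM Tris pH 7.5, 0.2 M NaCl, 5 mM CaCl₂, 0.02% Brij-35. Fluorescence (ex 328/em 393 nm) was read kinetically for 30 min. Eight inhibitor concentrations were tested and IC50 was fitted from Vi/V0.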

[1] = molecular target: 72 kDa type IV collagenase (Homo sapiens, UniProt P08253); test: Inhibitory activity against matrix metalloprotease-2 (MMP-2) in quenched fluorescence assay at […]
72 kDa type IV collagenase, sequence (P08253 whole entry): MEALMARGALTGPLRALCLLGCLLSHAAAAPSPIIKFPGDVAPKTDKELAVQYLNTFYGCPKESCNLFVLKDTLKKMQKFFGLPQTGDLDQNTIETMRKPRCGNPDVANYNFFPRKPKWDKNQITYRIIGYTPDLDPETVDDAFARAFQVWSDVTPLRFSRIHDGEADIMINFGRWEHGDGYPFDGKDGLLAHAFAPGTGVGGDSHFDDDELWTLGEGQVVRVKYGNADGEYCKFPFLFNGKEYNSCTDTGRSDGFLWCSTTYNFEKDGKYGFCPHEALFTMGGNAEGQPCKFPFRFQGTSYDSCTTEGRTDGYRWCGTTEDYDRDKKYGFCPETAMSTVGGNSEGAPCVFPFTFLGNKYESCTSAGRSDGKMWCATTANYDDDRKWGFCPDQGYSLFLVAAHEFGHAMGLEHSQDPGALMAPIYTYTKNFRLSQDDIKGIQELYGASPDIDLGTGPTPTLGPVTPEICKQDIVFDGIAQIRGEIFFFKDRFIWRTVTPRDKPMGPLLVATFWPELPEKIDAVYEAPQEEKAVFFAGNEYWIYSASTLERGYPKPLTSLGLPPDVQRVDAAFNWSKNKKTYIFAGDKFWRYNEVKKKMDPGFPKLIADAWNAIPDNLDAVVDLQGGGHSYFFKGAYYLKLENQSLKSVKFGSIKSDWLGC
Method in brief: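 Full-length human recombinant proMMP-2 from CHO cells was activated with 1 mM APMA for 45 min and used at 1 nM final. Cleavage of 4 μM Mca-Pro-Leu-Gly-Leu-Dpa-Ala-Arg-NH₂ was followed at 25 °C in Tris pH 7.5/NaCl/CaCl₂/Brij-35 buffer, with fluorescence read kinetically for 30 min. IC50 came from 8 inhibitor concentrations.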

Stromelysin-1 = Stromelysin-1 (Homo sapiens, UniProt P08254); test: Inhibitory activity against human matrix metalloprotease-3 (MMP-3) ([…])
Stromelysin-1, sequence (P08254 whole entry): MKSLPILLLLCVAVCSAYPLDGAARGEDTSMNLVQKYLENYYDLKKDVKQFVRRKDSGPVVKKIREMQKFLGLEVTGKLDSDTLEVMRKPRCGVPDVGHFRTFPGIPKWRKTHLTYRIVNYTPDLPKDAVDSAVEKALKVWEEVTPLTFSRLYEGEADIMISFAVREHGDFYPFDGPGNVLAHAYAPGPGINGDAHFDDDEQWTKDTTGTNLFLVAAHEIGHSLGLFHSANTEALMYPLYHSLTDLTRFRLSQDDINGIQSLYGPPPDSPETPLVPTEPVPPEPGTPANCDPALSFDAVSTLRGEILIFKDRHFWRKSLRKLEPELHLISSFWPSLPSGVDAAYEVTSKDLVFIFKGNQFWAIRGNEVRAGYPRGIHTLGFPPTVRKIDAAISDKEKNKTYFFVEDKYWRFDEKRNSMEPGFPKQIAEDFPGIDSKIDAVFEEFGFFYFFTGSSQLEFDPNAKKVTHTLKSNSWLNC

Collagenase 3 [2] = molecular target: T2, Collagenase 3 (Homo sapiens, UniProt P45452); test: Inhibitory activity against human matrix metalloprotease-13 in quenched fluorescence assay at pH 7.4
[3] = Solubility was determined at a pH of […]; type: physicochemical; conditions: pH 7
[4] = Bioavailability in rat (fasted) using cassette dosing; type: ADME, organism-based; conditions: in vivo
Method in brief: (§1)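 Fasted rats (n = 3/4) received cassette doses of 4–5 compounds per experiment at 1–5 mg/kg of each inhibitor. Each study included a control compound previously characterized in a single-compound experiment, to validate the data set and detect problems such as saturation of elimination.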

[5] = Half life was determined in fasted rats using cassette dosing technique.; type: ADME, organism-based; conditions: rat, in vivo; method in brief: as §1
Collagenase 3 [6] = molecular target: T2, Collagenase 3; test: Inhibition of human matrix metalloprotease-13 at pH 7.4

| IC50 (Interstitial collagenase) [nM] | IC50 [1] [nM] | IC50 (Stromelysin-1) [nM] | IC50 (Collagenase 3 [2]) [nM] | solubility [3] [µg/mL] | bioavailability [4] [%] | half-life [5] [h] | IC50 (Collagenase 3 [6]) [nM] | Compound |
| --- | --- | --- | --- | --- | --- | --- | --- | --- |
| > 10000 | 9 | 3920 | 226 | 410 (≈ 806 µM) | – | – | – | COc1ccc(C(=O)Nc2ccc(S(=O)(=O)NC(CC#CCOc3ccccc3)C(=O)O)cc2)cc1 (configuration not stated) |
| > 10000 | 297 | > 10000 | – | – | – | – | – | O=C(O)C(CC#CCN1CCOCC1)NS(=O)(=O)c1ccc(-c2ccccc2)cc1 (configuration not stated) |
| > 10000 | 19 | 22100 | 89 | – | – | – | – | Cc1ccc(C#Cc2ccc(S(=O)(=O)NC(CC#Cc3ccccc3)C(=O)O)cc2)cc1 (configuration not stated) |
| 5600 | 175 | 8900 | 231 | – | – | – | – | O=C(O)C(CC#Cc1ccccc1)NS(=O)(=O)c1ccc(-c2ccc(F)cc2)cc1 (configuration not stated) |
| > 10000 | 8 | 9000 | – | 3200 (≈ 7170 µM) | – | – | – | COCC#CCC(NS(=O)(=O)c1ccc(NC(=O)c2ccc(OC)cc2)cc1)C(=O)O (configuration not stated) |
| 3400 | 8 | 5100 | 33 | 120 (≈ 249 µM) | – | – | – | CO[C@H](C#Cc1ccccc1)C(NS(=O)(=O)c1ccc(-c2ccc(SC)cc2)cc1)C(=O)O (some centres not stated) |
| 6150 | 20 | – | 76 | 5800 (≈ 14400 µM) | – | – | – | COCC#CCC(NS(=O)(=O)c1ccc(-c2ccc(OC)cc2)cc1)C(=O)O (configuration not stated) |
| – | – | 15400 | 2040 | – | – | – | – | CCCCOc1ccc(S(=O)(=O)NC(CC#Cc2ccccc2)C(=O)O)cc1 (configuration not stated) |
| > 10000 | 26 | 2430 | 50 | – | – | – | – | COCCOc1ccc(-c2ccc(S(=O)(=O)NC(CC#Cc3ccccc3)C(=O)O)cc2)cc1 (configuration not stated) |
| > 10000 | 2390 | – | > 1600 | – | – | – | – | CCOc1cccc(-c2ccc(S(=O)(=O)NC(CC#Cc3ccccc3)C(=O)O)cc2)c1 (configuration not stated) |
| > 10000 | 661 | > 10000 | – | – | – | – | – | COc1ccc(-c2ccc(S(=O)(=O)NC(CC#CCN3CCN(C(=O)OC(C)(C)C)CC3)C(=O)O)cc2)cc1 (configuration not stated) |
| 3250 | 20 | 1320 | – | 30 (≈ 67.9 µM) | – | – | – | COc1ccc(-c2ccc(S(=O)(=O)NC(CC#Cc3ccccc3)C(=O)O)s2)cc1 (configuration not stated) |
| > 10000 | 547 | > 10000 | – | – | – | – | – | COc1ccc(-c2ccc(S(=O)(=O)NC(CC#CCN3CCN(c4ccccc4)CC3)C(=O)O)cc2)cc1 (configuration not stated) |
| > 10000 | 100 | > 10000 | – | – | – | – | – | COc1ccc(-c2ccc(S(=O)(=O)NC(CC#CCN3CCCC3)C(=O)O)cc2)cc1 (configuration not stated) |
| > 10000 | 380 | > 10000 | 3050 | – | – | – | – | O=C(O)C(CC#CCN1CCCC1)NS(=O)(=O)c1ccc(-c2ccccc2)cc1 (configuration not stated) |
| > 10000 | 6 | 3570 | 127 | – | – | – | – | O=C(Nc1ccc(S(=O)(=O)NC(CC#Cc2ccccc2)C(=O)O)cc1)c1ccc(Cl)cc1 (configuration not stated) |
| 6510 | 33 | 2340 | 88 | – | – | – | – | COCCOCOCC#CCC(NS(=O)(=O)c1ccc(-c2ccc(OC)cc2)cc1)C(=O)O (configuration not stated) |
| 4200 | 31 | 3700 | 81 | – | – | – | – | COc1ccc(-c2ccc(S(=O)(=O)NC(C(=O)O)[C@@H](C#Cc3ccccc3)OC)cc2)cc1 (some centres not stated) |

| IC50 (Interstitial collagenase) [nM] | IC50 [1] [nM] | IC50 (Stromelysin-1) [nM] | IC50 (Collagenase 3 [2]) [nM] | solubility [3] [µg/mL] | bioavailability [4] [%] | half-life [5] [h] | IC50 (Collagenase 3 [6]) [nM] | Compound |
| --- | --- | --- | --- | --- | --- | --- | --- | --- |
| 631 | 6 | 3400 | 16 | – | – | – | – | CSc1ccc(-c2ccc(S(=O)(=O)NC(CC#Cc3ccccc3)C(=O)O)cc2)cc1 (configuration not stated) |
| > 10000 | > 10000 | > 10000 | > 10000 | – | – | – | – | COc1ccc(S(=O)(=O)c2ccc(S(=O)(=O)NC(CC#Cc3ccccc3)C(=O)O)s2)cc1 (configuration not stated) |
| – | 87 | 16300 | – | – | – | – | – | O=C(O)C(CC#Cc1ccccc1)NS(=O)(=O)c1ccc(/N=N/c2ccccc2)cc1 (configuration not stated) |
| 11500 | 24 | 5060 | – | – | – | – | – | CSc1ccc(-c2ccc(S(=O)(=O)NC(CC#CCN3CCOCC3)C(=O)O)cc2)cc1 (configuration not stated) |
| 2000 | 12 | 2280 | 21 | 20 (≈ 45.9 µM) | 49 | 1.7 | – | COc1ccc(-c2ccc(S(=O)(=O)NC(CC#Cc3ccccc3)C(=O)O)cc2)cc1 (configuration not stated) |
| > 10000 | 12 | 17400 | 344 | 4400 (≈ 7990 µM) | – | – | – | O=C(Nc1ccc(S(=O)(=O)NC(CC#CCN2CCOCC2)C(=O)O)cc1)c1ccc(Br)cc1 (configuration not stated) |
| > 10000 | 9 | 4360 | 35 | 20 (≈ 43.5 µM) | 26 | 0.7 | – | COc1ccc(C#Cc2ccc(S(=O)(=O)NC(CC#Cc3ccccc3)C(=O)O)cc2)cc1 (configuration not stated) |
| > 10000 | 1480 | 4560 | 2150 | – | – | – | – | O=C(O)C(CC#Cc1ccccc1)NS(=O)(=O)c1ccc(Oc2ccccc2)cc1 (configuration not stated) |
| > 10000 | 1160 | > 10000 | – | – | – | – | – | COc1ccc(-c2ccc(S(=O)(=O)NC(CC#CCN3CCN(S(C)(=O)=O)CC3)C(=O)O)cc2)cc1 (configuration not stated) |
| > 10000 | 2770 | > 10000 | > 10000 | – | – | – | – | COCC#CCC(NS(=O)(=O)c1ccc(NC(=O)N2CCOCC2)cc1)C(=O)O (configuration not stated) |
| 24800 | 17 | 3330 | 147 | 12000 (≈ 26500 µM) | – | – | – | COCC#CCC(NS(=O)(=O)c1ccc(-c2ccc(Br)cc2)cc1)C(=O)O (configuration not stated) |
| – | 28 | 6600 | – | 151000 (≈ 313000 µM) | 12 | 3.6 | – | COc1ccc(C#Cc2ccc(S(=O)(=O)NC(CC#CCN3CCOCC3)C(=O)O)cc2)cc1 (configuration not stated) |
| > 10000 | 158 | 14600 | – | – | – | – | – | COc1ccc(-c2ccc(S(=O)(=O)NC(CC#Cc3ccc(N4CCOCC4)cc3)C(=O)O)cc2)cc1 (configuration not stated) |
| – | 46 | 10100 | – | – | – | – | 145 | COc1ccc(C#Cc2ccc(S(=O)(=O)NC(CC#Cc3ccccc3)C(=O)O)s2)cc1 (configuration not stated) |
| > 10000 | 1470 | 4560 | 2150 | – | – | – | – | O=C(O)C(CC#Cc1ccccc1)NS(=O)(=O)c1ccc(-c2ccc(Oc3ccccc3)cc2)cc1 (configuration not stated) |
| > 10000 | 567 | > 10000 | 16900 | – | – | – | – | COCC#CCC(NS(=O)(=O)c1ccc(NC(=O)N2CCCC2)cc1)C(=O)O (configuration not stated) |
| 13700 | 104 | 10700 | – | – | – | – | – | COc1ccc(-c2ccc(S(=O)(=O)NC(CC#CCN3CCOCC3)C(=O)O)cc2)cc1 (configuration not stated) |
| > 10000 | > 10000 | > 10000 | > 10000 | – | – | – | – | COc1ccc(S(=O)(=O)c2csc(S(=O)(=O)NC(CC#Cc3ccccc3)C(=O)O)c2)cc1 (configuration not stated) |

| Compound | IC50 (Interstitial collagenase) [nM] | IC50 [1] [nM] | IC50 (Stromelysin-1) [nM] | IC50 (Collagenase 3 [2]) [nM] | solubility [3] [µg/mL] | bioavailability [4] [%] | half-life [5] [h] | IC50 (Collagenase 3 [6]) [nM] |
| --- | --- | --- | --- | --- | --- | --- | --- | --- |
| O=C(O)C(CC#CCOc1ccccc1)NS(=O)(=O)c1ccc(-c2ccc(Br)cc2)cc1 (configuration not stated) | > 10000 | 23 | 1810 | 254 | – | – | – | – |
| O=C(O)C(CC#Cc1ccccc1)NS(=O)(=O)c1ccc(-c2ccc3c(c2)OCO3)cc1 (configuration not stated) | 10300 | 29 | 5440 | 104 | 80 (≈ 178 µM) | – | – | – |
| COc1ccc(-c2ccc(S(=O)(=O)NC(C(=O)O)[C@@H](C#Cc3ccccc3)OCc3ccccc3)cc2)cc1 (some centres not stated) | > 10000 | 8 | 4270 | 14 | – | – | – | – |
| COc1ccc(-c2ccc(S(=O)(=O)NC(CC#CCc3ccccc3)C(=O)O)cc2)cc1 (configuration not stated) | 3340 | 33 | 777 | 22 | – | – | – | – |
| COCC#CCC(NS(=O)(=O)c1ccc(NC(=O)c2ccc(Br)cc2)cc1)C(=O)O (configuration not stated) | > 10000 | 6 | 8620 | 270 | – | – | – | – |
| COc1ccc(-c2ccc(S(=O)(=O)NC(CC#Cc3cccc(N4CCOCC4)c3)C(=O)O)cc2)cc1 (configuration not stated) | 3660 | 16 | 3520 | 24 | 580 (≈ 1110 µM) | 7 | 0.1 | – |
| O=C(O)C(CC#Cc1ccccc1)NS(=O)(=O)c1ccc(-c2ccc(-c3ccccc3)cc2)cc1 (configuration not stated) | > 10000 | 29 | > 10000 | 59 | – | – | – | – |
| O=C(Nc1ccc(S(=O)(=O)NC(CC#CCOc2ccccc2)C(=O)O)cc1)c1ccc(Br)cc1 (configuration not stated) | > 10000 | 9 | 2850 | – | 50 (≈ 89.7 µM) | – | – | – |
